The record followed here is ChEMBL document CHEMBL4364301 (Eur J Med Chem, 2019).

Data set [1] deals with CWR22R. Briefly: Antiproliferative activity against human 22Rv1 cells assessed as T/C value at 3.2 uM incubated for 96 hrs by propidium iodide based 2D monolayer assay. It is filed as functional. In outline: (§1)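 Cells were kept in RPMI 1640 with 25 mM HEPES, 10% FCS and gentamicin at 37 °C under 5% CO2, and plated at 4,000-20,000 cells/well. After 24 h recovery, compound in medium or medium alone (control wells) was added at 10 half-log concentrations from 0.0032 to 100 µM, in triplicate, with at most 0.3% DMSO. After 96 h, wells were PBS-washed, stained with 7 µg/ml PI and 0.1% Triton X-100, and fluorescence read at 530/620 nm. IC50 came from a 4-parameter fit, geometric mean.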

For data set [2], the system named is DU-145. Kind of data set: Antiproliferative activity against human DU145 cells assessed as T/C value at 1 x 10^1 uM incubated for 96 hrs by propidium iodide based 2D monolayer assay. The format is functional. In outline: (§2)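 After 24 h recovery, compound in medium or medium alone (control wells) was added at 10 half-log concentrations from 0.0032 to 100 µM, in triplicate, with at most 0.3% DMSO. After 96 h, wells were PBS-washed, stained with 7 µg/ml PI and 0.1% Triton X-100, and fluorescence read at 530/620 nm. IC50 came from a 4-parameter fit, geometric mean.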

Data set [3] concerns LNCaP. Kind of data set: Antiproliferative activity against human LNCAP cells assessed as T/C value at 1 x 10^2 uM incubated for 96 hrs by propidium iodide based 2D monolayer assay. It is filed as functional. Put shortly:
as §1

For data set [4], the system named is CWR22R. Kind of data set: Antiproliferative activity against human 22Rv1 cells assessed as T/C value at 1 x 10^1 uM incubated for 96 hrs by propidium iodide based 2D monolayer assay. The format is functional. In outline:
as §1

Data set [5] concerns VCaP. Briefly: Antiproliferative activity against human VCaP cells assessed as T/C value at 1 x 10^-2 uM incubated for 96 hrs by propidium iodide based 2D monolayer assay. The format is functional. Put shortly: as §1
Data set [6] deals with DU-145. Kind of data set: Antiproliferative activity against human DU145 cells assessed as T/C value at 3.2 x 10^-1 uM incubated for 96 hrs by propidium iodide based 2D monolayer assay. It is filed as functional. Put shortly:
as §2

For data set [7], the system named is VCaP. Briefly: Antiproliferative activity against human VCaP cells assessed as T/C value at 3.2 x 10^-3 uM incubated for 96 hrs by propidium iodide based 2D monolayer assay. It is filed as functional. In outline:
(§3)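 VCaP cells in RPMI 1640 with 10% FCS at 37 °C, 5% CO2, seeded 4,000–20,000 cells/well and left 24 h before dosing. Compounds from DMSO stocks were diluted in half-log steps in medium, 10 concentrations 0.0032–100 μM, triplicate wells, max 0.3% DMSO. After 96 h, cells were washed, stained with 7 μg/ml propidium iodide plus 0.1% Triton X-100 for 1–2 h at room temperature, and fluorescence read at ex 530/em 620 nm.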

The test system of data set [8] is DU-145. Briefly: Antiproliferative activity against human DU145 cells assessed as reduction in cell growth incubated for 96 hrs by propidium iodide based 2D monolayer assay. It is filed as functional. Particulars: DU-145, 96 h. Put shortly: as §2
Data set [9] relates to DU-145. Kind of data set: Antiproliferative activity against human DU145 cells assessed as T/C value at 1 uM incubated for 96 hrs by propidium iodide based 2D monolayer assay. The format is functional. In outline:
as §2

The test system of data set [10] is VCaP. Briefly: Antiproliferative activity against human VCaP cells assessed as T/C value at 3.2 x 10^1 uM incubated for 96 hrs by propidium iodide based 2D monolayer assay. It is filed as functional. In outline: as §3
In data set [11] the test system is VCaP. Kind of data set: Antiproliferative activity against human VCaP cells assessed as T/C value at 1 x 10^-1 uM incubated for 96 hrs by propidium iodide based 2D monolayer assay. It is filed as functional. In outline:
as §1

Data set [12] has as its system CWR22R. Briefly: Antiproliferative activity against human 22Rv1 cells assessed as T/C value at 3.2 x 10^-1 uM incubated for 96 hrs by propidium iodide based 2D monolayer assay. The format is functional. In outline:
as §1

Data set [13] can be described thus: Protein binding in plasma (unknown origin) at 5 uM by LC-MS/MS analysis. The format is ADME, cell-free. Particulars: read-out: PPB (converted). In outline:
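Compound at 5 μM final in 100% plasma was dialysed against pH 7.4 buffer by equilibrium dialysis at 37 °C. Both sides were quantified by LC-MS/MS, unbound fraction was calculated, and results are given as % bound from duplicate experiments.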

Data set [14] deals with hERG (KCNH2) (Homo sapiens, UniProt Q12809). Kind of data set: Inhibition of human ERG expressed in CHO cells at 25 uM by whole-cell voltage-clamp analysis relative to control. The format is cell-based. Particulars: CHO cells expressing human ERG. In outline:
(§4)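 CHO cells expressing hERG were held in Dulbecco's PBS with Ca/Mg, pH 7–7.2, at room temperature. Tail currents were recorded by automated whole-cell voltage clamp after 300 s exposure. […] Quinidine served as positive control and 0.25% DMSO buffer as negative control.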

Data set [15] in a line: Metabolic stability in liver microsomes (unknown origin) assessed as intrinsic clearance per mg of protein at 3 uM measured upto 45 mins in presence of NADPH by LC-MS/MS analysis. It is filed as ADME, Microsome. The settings on record: read-out: CLH. In outline:
(§5)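 Pooled liver microsomes at 0.5 mg/mL protein in 0.1 M phosphate buffer pH 7.4 were incubated with 3 μM compound (0.25% DMSO) at 37 °C. Reactions were started with 1 mM NADPH and sampled at 0, 5, 15, 30 and 45 min. A minus-NADPH control ran for 45 min. Reactions were quenched in methanol and analysed by LC-MS/MS to give CLint and t1/2.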

A short description of data set [16]: Metabolic stability in liver microsomes (unknown origin) assessed as half life at 3 uM measured upto 45 mins in presence of NADPH by LC-MS/MS analysis. The format is ADME, Microsome. In outline:
as §5
In general terms: Liver microsomes are a subcellular fraction often used to study metabolism.

The target in data set [17] is Voltage-gated inwardly rectifying potassium channel KCNH2 (Homo sapiens, UniProt Q12809). Briefly: Inhibition of human ERG expressed in CHO cells by whole-cell voltage-clamp analysis. The format is cell-based. In outline: as §4
Sequence of Voltage-gated inwardly rectifying potassium channel KCNH2 (Q12809 whole entry): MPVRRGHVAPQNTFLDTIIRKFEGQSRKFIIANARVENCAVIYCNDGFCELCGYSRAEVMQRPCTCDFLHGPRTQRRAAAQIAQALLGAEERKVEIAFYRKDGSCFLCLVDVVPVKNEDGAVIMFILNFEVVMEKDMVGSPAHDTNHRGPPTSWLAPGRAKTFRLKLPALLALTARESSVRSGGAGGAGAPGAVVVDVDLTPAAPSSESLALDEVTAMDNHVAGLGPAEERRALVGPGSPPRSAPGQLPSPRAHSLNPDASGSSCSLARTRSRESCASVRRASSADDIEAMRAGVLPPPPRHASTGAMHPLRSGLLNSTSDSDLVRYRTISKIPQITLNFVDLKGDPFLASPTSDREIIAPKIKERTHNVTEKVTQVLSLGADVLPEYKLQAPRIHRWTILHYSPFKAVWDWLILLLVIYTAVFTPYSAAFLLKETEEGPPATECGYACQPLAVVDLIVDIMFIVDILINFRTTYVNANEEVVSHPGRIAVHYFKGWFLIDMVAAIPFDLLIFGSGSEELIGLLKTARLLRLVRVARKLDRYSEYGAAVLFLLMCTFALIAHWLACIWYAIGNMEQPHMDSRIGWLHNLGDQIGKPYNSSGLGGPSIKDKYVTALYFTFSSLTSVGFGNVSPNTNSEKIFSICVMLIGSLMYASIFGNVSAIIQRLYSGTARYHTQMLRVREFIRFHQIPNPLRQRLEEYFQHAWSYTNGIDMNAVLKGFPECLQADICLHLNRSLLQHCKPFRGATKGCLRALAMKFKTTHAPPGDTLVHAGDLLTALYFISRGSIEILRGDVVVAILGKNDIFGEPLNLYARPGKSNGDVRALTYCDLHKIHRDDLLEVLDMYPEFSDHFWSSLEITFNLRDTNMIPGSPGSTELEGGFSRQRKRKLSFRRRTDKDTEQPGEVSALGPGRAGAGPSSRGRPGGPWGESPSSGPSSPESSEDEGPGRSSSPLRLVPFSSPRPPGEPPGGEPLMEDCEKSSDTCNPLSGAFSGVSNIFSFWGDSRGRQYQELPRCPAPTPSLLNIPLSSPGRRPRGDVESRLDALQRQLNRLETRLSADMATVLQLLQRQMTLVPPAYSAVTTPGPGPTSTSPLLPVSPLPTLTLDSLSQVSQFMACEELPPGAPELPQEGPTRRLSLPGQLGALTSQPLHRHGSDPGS

Sequence of hERG (KCNH2) (Q12809 whole entry): as above

A word on the T/C: it is the result in the treated group divided by that in the control group, in per cent. What is called IC50 is the concentration needed to halve the response being measured. What is called IC70 is the point of the concentration-response curve where the effect stands at 70%. Consider `CC1(C)C(=O)N(c2ccc(C#N)cc2C(F)(F)F)C(=S)N1c1cccc(S(F)(F)(F)(F)F)c1`, for which the T/C in data set [1] is given as 93%; in [2] it was 96%; in data set [3] it was 21%; in data set [4] it was 60%; in data set [5], 84%; in data set [6], 110%. For the same compound, the T/C is listed as 106% in data set [7]; 112% in data set [9]; 57% in data set [10]; 88% in data set [11]; 101% in data set [12]. In [8], the IC50 was found to be 100 µM. In addition, the IC70 in data set [8] was > 100 µM.

Consider `CC1(C)C(=O)N(c2ccc(C#N)cc2C(F)(F)F)C(=S)N1c1ccc(S(F)(F)(F)(F)F)cc1`, for which the T/C in data set [1] was determined as 78%; in data set [2], 53%; in data set [3], 7%; in data set [4], 25%; in data set [5], 100%; in [6] it was 115%. In addition, the T/C in [7] is given as 93%; in [9], 104%; in data set [10], 64%; in [11], 103%; in data set [12] it was 101%. Also, in data set [8], the IC50 came out at 12.7 µM. In addition, the IC70 in data set [8] came out at 29.1 µM.

For `CC1(C)C(=O)N(c2cccc(S(F)(F)(F)(F)F)c2)C(=S)N1c1cccc(C(F)(F)F)c1`, the T/C in data set [1] is listed as 79%; in data set [2], 83%; in data set [3], 22%; in data set [4], 69%; in data set [5] it was 82%; in data set [6], 108%. Moreover, the T/C in [7] amounted to 104%; in data set [9], 108%; in [10], 63%; in [11], 80%; in data set [12] it was 98%. The IC50 in [8] amounted to 100 µM. In data set [8], the IC70 is > 100 µM.

In the case of `CC(O)(COc1cccc(S(F)(F)(F)(F)F)c1)C(=O)Nc1cc(C(F)(F)F)cc(C(F)(F)F)c1` (racemic), the T/C in [1] came to 29%; in data set [2], 6%; in data set [3], 2%; in data set [4] it was 12%; in data set [5], 99%; in data set [6], 117%. The T/C is 111% in [7]; 120% in data set [9]; 5% in data set [10]; 92% in [11]; 101% in data set [12]. The IC50 in data set [8] was determined as 5.7 µM. In addition, the IC70 in data set [8] was determined as 6.66 µM.

For orientation: inhibition means the drop in the measured response relative to a control, in per cent. A low value points to a weak effect. As usually defined, the half-life is how long it takes for the measured level to halve. For `CC(O)(COc1ccc(S(F)(F)(F)(F)F)cc1)C(=O)Nc1cc(C(F)(F)F)cc(C(F)(F)F)c1` (racemic), the fraction unbound at 5 µM in data set [13] is 0.091. Besides, the T/C is 52% in data set [1]; 16% in data set [2]; 1% in [3]; 13% in [4]; 102% in [5]; 115% in data set [6]. Moreover, the T/C in data set [7] amounted to 105%; in data set [9], 117%; in data set [10], 4%; in data set [11], 107%; in data set [12], 110%. The compound also displayed an inhibition at 25 µM in data set [14] of 13.4%. The microsomal CLint at 3 µM in data set [15] was 3.08 µL/min/mg. Also, the half-life at 3 µM in data set [16] stood at 7.5 h. Also, the figures for the IC50 in [17] and in [8] were > 25 µM and 6.5 µM, respectively. Also, the IC70 in [8] was 7.99 µM.

On to `CC(O)(COc1cc(C(F)(F)F)cc(C(F)(F)F)c1)C(=O)Nc1cccc(S(F)(F)(F)(F)F)c1` (racemic), for which the T/C is 102% in [1]; 12% in [2]; 2% in [3]; 13% in data set [4]; 87% in data set [5]; 116% in data set [6]. The T/C is listed as 97% in [7]; 123% in data set [9]; 4% in data set [10]; 78% in data set [11]; 105% in [12]. For the same compound, in [8], the IC50 was 9.3 µM. Moreover, the IC70 in [8] stood at 9.59 µM.

Consider `CC(O)(COc1cccc(S(F)(F)(F)(F)F)c1)C(=O)Nc1ccc([N+](=O)[O-])c(C(F)(F)F)c1` (racemic), for which the fraction unbound at 5 µM in [13] was 0.015. The T/C in data set [1] was 62 - 92%; in data set [2], 9 - 16%; in data set [3] it was 1 - 2%; in [4], 13 - 14%; in data set [5], 97 - 108%; in [6] it was 121 - 129%. Also, the T/C in data set [7] is recorded as 103 - 109%; in [9] it was 122 - 125%; in data set [10], 2 - 4%; in data set [11], 94 - 115%; in data set [12], 107 - 111%. Moreover, the inhibition at 25 µM in data set [14] is 38.1%. In addition, in data set [15], the microsomal CLint at 3 µM came to 3.21 µL/min/mg. Further, the half-life at 3 µM in data set [16] was 7.18 h. In addition, the IC50 in data set [17] was > 25 µM; in data set [8], 7.4 µM. Moreover, the IC70 in [8] lay within 7.24 to 8.54 µM.

For the compound `CC(O)(COc1cc(C(F)(F)F)cc(C(F)(F)F)c1)C(=O)Nc1ccc(S(F)(F)(F)(F)F)cc1` (racemic), the T/C was determined as 103% in data set [1]; 15% in data set [2]; 3% in data set [3]; 16% in data set [4]; 95% in data set [5]; 113% in data set [6]. Further, the T/C was 101% in [7]; 118% in data set [9]; 6% in [10]; 99% in data set [11]; 109% in data set [12]. Moreover, the IC50 in data set [8] is 8.6 µM. For the same compound, in [8], the IC70 came to 9.21 µM.

For the compound `CC(O)(COc1ccccc1C(F)(F)F)C(=O)Nc1ccc(S(F)(F)(F)(F)F)cc1` (racemic), the fraction unbound at 5 µM in data set [13] is 0.014. For the same compound, the T/C in data set [1] is 2 - 9%; in [2], 1 - 20%; in [3], 1 - 2%; in data set [4], 1 - 6%; in [5] it was 87 - 102%; in data set [6], 107 - 132%. Further, the T/C is 97 - 98% in data set [7]; 88 - 127% in data set [9]; 3 - 11% in data set [10]; 75 - 96% in data set [11]; 69 - 110% in data set [12]. In [14], this compound returned an inhibition at 25 µM of 26.3%. Besides, the microsomal CLint at 3 µM in data set [15] came out at 22 µL/min/mg. In addition, the half-life at 3 µM in data set [16] amounted to 1.05 h. For the same compound, the IC50 was > 25 µM in data set [17] and 7.1 µM in data set [8].
